From paper PMC5771882 (Biochemistry, 2017) come the findings set out here.

For experiment [1], the target named is T1, recombinant DGKα (Rattus norvegicus, UniProt P51556). The experiment in a line: LC–MS quantitative chemical proteomic assay. In kind it is binding.
For a further experiment, the target named is BRAF (Homo sapiens, UniProt P15056). The experiment in a line: LC–MS quantitative chemical proteomic assay. In kind it is binding. As to conditions: ATP 1 mM.
A further experiment addresses HSP70-1A/B (Homo sapiens, UniProt P0DMV8). The experiment in a line: LC–MS quantitative chemical proteomic assay. In kind it is binding. To be noted: ATP 1 mM.
For experiment [2], the target named is T1, recombinant DGKα. The experiment in a line: DAG phosphorylation substrate assay. In kind it is biochemical. As to conditions: DGKα-overexpressed HEK293T soluble proteomes. The procedure, abridged:
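IC50 derived from a dose–response curve of DAG phosphorylation by recombinant DGKα across a range of test compound concentrations. Data are means ± standard error of the mean of two biological replicates, and a 95% confidence interval is given for the IC50.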

Each structure is given as a SMILES string. Bounds are passed on as bounds.

T1 sequence (P51556 whole entry): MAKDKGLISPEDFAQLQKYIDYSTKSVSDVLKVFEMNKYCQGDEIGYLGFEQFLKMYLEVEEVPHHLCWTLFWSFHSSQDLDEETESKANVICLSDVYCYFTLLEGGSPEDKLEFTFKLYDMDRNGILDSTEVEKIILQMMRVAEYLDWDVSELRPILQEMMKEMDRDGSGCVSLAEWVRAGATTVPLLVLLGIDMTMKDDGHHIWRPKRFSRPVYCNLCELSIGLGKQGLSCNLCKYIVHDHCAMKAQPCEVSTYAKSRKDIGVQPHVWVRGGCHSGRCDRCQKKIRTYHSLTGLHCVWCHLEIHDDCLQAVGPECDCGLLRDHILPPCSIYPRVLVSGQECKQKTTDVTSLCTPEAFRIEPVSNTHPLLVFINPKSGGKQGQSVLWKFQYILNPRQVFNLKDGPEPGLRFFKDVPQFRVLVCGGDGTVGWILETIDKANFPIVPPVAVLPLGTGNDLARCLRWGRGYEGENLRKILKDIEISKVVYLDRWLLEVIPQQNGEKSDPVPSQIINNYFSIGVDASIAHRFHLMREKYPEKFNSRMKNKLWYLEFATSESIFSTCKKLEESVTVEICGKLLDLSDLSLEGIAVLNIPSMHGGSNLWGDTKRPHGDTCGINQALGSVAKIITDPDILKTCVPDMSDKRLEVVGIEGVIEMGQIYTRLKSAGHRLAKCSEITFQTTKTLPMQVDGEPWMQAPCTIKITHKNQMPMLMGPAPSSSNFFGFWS
Chain of HSP70-1A/B (P0DMV8 whole entry): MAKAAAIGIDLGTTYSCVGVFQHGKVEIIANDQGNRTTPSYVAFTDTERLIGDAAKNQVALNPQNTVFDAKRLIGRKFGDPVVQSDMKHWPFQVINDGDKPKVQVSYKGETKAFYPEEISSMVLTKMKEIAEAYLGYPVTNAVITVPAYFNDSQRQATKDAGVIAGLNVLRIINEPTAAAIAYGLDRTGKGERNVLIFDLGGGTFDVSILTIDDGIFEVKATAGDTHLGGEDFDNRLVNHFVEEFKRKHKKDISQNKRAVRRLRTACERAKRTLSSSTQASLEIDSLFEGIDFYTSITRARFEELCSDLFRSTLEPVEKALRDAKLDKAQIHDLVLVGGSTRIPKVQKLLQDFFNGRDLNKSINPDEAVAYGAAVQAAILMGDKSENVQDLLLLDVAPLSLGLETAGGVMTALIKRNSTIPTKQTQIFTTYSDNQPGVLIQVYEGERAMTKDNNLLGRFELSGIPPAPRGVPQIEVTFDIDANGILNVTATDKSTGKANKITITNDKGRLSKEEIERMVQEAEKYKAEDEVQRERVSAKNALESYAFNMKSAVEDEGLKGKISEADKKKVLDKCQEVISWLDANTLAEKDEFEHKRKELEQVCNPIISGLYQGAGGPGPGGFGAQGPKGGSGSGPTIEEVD
Chain of BRAF (P15056 whole entry): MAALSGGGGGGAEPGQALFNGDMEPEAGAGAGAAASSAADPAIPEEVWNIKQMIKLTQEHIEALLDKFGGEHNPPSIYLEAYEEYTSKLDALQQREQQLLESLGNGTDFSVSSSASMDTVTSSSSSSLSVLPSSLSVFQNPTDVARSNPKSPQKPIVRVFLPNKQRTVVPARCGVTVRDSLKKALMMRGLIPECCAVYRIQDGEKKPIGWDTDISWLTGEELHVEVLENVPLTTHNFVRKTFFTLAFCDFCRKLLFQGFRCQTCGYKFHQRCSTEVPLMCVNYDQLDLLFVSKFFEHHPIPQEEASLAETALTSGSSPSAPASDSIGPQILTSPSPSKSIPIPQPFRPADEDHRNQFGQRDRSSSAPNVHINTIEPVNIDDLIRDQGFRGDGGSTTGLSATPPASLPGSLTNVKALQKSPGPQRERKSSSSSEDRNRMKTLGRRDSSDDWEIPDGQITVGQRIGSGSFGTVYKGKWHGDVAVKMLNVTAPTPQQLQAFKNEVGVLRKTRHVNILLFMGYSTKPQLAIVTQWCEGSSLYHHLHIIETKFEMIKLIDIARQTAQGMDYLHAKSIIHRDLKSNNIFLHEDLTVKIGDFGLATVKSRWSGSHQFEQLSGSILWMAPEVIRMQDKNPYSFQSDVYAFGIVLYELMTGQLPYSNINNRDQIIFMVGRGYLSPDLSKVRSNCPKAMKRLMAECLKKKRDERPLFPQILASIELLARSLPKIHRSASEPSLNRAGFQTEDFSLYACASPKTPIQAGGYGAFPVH

`Nc1ncnc2c1ncn2[C@@H]1O[C@H](COP(=O)(O)OP(=O)(O)OP(=O)(O)O)[C@@H](O)[C@H]1O` [ATP]: the “blockade of probe labeling at primary ATP-binding sites (DAGKc/DAGKa)” value at recombinant DGKα [1] (RLM001 10 mM, ATP 1 mM) is listed as “near-complete blockade of probe labeling”. The “SILAC ratio (SR), C1-binding site” value on recombinant DGKα [1] (free ATP (1 mM)) is given as ~ 2. For the same molecule, the “SILAC ratio (SR), BRAF” value on BRAF was more than 5. The “SILAC ratio (SR), HSP70-1A K56/HSP70-1B K56” value on HSP70-1A/B was more than 5.

For `Cc1nc2sccn2c(=O)c1CCN1CCC(=C(c2ccccc2)c2ccc(F)cc2)CC1` [R59022], the “blockade of recombinant DGKα catalytic activity” value on recombinant DGKα [2] is “blockade of catalytic activity”.

Turning to `Cc1nc2sccn2c(=O)c1CCN1CCC(=C(c2ccc(F)cc2)c2ccc(F)cc2)CC1` [ritanserin], the “blockade of recombinant DGKα catalytic activity” value on recombinant DGKα [2] is recorded as “blockade of catalytic activity”.
